Results from ChEMBL document CHEMBL1129338, “Inhibitors of acyl-CoA:cholesterol O-acyltransferase. synthesis and pharmacological activity of (+/-)-2-dodecyl-alpha-phenyl-N-(2,4,6-trimethoxyphenyl)-2H-tetrazole-5- acetamide and structurally related tetrazole amide derivatives” (J Med Chem, 1996).

How the values were obtained:
[1] = molecular target: T1, Sterol O-acyltransferase 1 (Rattus norvegicus, UniProt O70536); assay: In vitro inhibitory activity against acyl coenzyme A:cholesterol acyltransferase 1 of liver microsomes isolated from cholesterol-fed rats.
T1 sequence (O70536 whole entry): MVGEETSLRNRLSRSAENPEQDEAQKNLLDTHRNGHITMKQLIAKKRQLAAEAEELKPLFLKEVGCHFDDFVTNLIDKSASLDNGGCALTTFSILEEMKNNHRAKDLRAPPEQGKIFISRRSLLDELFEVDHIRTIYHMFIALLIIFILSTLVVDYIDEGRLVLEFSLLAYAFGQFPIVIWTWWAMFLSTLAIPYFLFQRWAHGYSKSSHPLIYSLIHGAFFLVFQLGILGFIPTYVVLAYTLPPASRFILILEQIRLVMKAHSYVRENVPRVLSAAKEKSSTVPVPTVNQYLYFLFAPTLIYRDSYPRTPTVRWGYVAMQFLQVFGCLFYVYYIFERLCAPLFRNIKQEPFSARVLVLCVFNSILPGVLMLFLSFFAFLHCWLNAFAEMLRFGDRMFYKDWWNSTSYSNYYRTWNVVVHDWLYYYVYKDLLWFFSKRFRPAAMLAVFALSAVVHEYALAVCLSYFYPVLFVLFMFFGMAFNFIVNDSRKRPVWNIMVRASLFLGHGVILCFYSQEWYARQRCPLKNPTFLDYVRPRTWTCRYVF
Method in brief: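 ACAT inhibition was measured in hepatic microsomes isolated from cholesterol-fed rats. Each determination was run in triplicate, and IC50 was reported.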

[2] = molecular target: T2, Sterol O-acyltransferase 1 (Mus musculus) (UniProt Q61263); assay: In vitro inhibitory activity against acyl coenzyme A:cholesterol acyltransferase 1 in cell culture assay using murine IC-21 macrophages at 0.1 uM
T2 sequence (whole entry): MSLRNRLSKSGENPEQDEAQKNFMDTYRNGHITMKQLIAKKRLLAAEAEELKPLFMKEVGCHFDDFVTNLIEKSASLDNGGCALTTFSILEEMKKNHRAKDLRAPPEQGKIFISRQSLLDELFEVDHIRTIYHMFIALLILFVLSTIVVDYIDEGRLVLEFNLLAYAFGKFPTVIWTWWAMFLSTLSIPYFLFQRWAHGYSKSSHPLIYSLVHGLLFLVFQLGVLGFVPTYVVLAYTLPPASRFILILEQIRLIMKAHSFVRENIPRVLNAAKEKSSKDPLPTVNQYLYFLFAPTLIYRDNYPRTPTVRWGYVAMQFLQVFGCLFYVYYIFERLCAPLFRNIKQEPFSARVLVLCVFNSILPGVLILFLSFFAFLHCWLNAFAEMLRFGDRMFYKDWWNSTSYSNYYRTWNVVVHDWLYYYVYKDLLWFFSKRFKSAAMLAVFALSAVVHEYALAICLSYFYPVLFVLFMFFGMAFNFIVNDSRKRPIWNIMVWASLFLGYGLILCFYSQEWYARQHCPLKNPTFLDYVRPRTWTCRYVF
Method in brief: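 IC-21 mouse macrophages were preincubated 16 h in serum-free DMEM with 20 µM albumin and phosphatidylserine/cholesterol vesicles. The vesicles were sonicated in 150 mM NaCl, 5 mM MOPS, 1 mM EDTA, pH 7.4, and filter-sterilized. Medium was then replaced with serum-free DMEM containing the compound in DMSO at 0.1 µM. Percent inhibition was read, with cell protein measured by the Lowry method.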

Rattus norvegicus [3] = assay: Percent change in total cholesterol (TC) in cholic acid (0.5%)-, cholesterol (1.5%) -, and peanut oil (5.5%)- fed rats at a dose 30 mg/kg.; type: functional
Oryctolagus cuniculus [4] = assay: % change in total cholesterol(TC) versus progression control (PC) with out drug intervention in chronic cholesterol-fed rabbit model at a dose of 5 mg/kg; type: functional
Method in brief: (§1)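 Male New Zealand rabbits (1-1.5 kg) were meal-fed 50 g/day of chow with 0.5% cholesterol, 3% coconut oil and 3% peanut oil. After 1 week, compound was added to the diet for 2 weeks at 5 or 25 mg/kg. Plasma total cholesterol came from cardiac blood of fasted animals after nitrogen asphyxiation. It was compared with cholesterol-fed progression controls or with T0, the start of drug intervention, when plasma cholesterol was taken 24 h after the drug meal.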

Rattus norvegicus [5] = assay: Percent change in High Density Lipoproteins (HDL) in Chronic Cholesterol -Fed rat model at a dose 30 mg/kg; type: functional
Method in brief: (§2)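 Rats ate a high-fat, high-cholesterol diet for 14 days. During the second week they received the test compound daily by gavage at 30 mg/kg, in a carboxymethylcellulose/Tween-20 aqueous vehicle. Plasma lipids (total cholesterol, HDL-C, non-HDL-C) were read as percent change.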

Rattus norvegicus [6] = assay: Percent change in non High Density Lipoproteins (HDL) in Chronic Cholesterol -Fed rat model at a dose 30 mg/kg
Oryctolagus cuniculus [7] = assay: Dose response in cholesterol fed rabbit after oral administration; type: functional
Method in brief: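 Cholesterol-fed rabbit model with oral dosing across a dose series, 8 animals per dose. Plasma cholesterol reduction was averaged at each dose. ED50, the dose lowering plasma total cholesterol 50%, was calculated from these mean responses with the median-effect equation.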

Oryctolagus cuniculus [8] = assay: Percent change in total cholesterol(TC) versus (T0)- at which drug intervention begins at a dose of 25 mg/kg in the chronic cholesterol-fed rabbit model; type: functional; method in brief: as §1
Rattus norvegicus [9] = assay: In vitro percent decrease in cholesterol activity at 30 mg/kg in acute rat screen; type: functional; details: in the assay text read “In vivo” for “In vitro”
Method in brief: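 Rats received a single gavage dose of 30 mg/kg, suspended in carboxymethylcellulose/Tween-20 in water, followed by one high-fat, high-cholesterol meal. The read-out was inhibition of the overnight rise in plasma total cholesterol, as percent change.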

Oryctolagus cuniculus [10] = assay: Oral bioactivity expressed as %inhibition after 4 hours of drug administration (dose 25 mg/kg) in rabbit bioassay; type: functional
Method in brief: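 Plasma was taken before dosing and at 1, 2 and 4 h. Plasma (0.2 mL) was hexane-extracted, dried and redissolved in chloroform/methanol 2:1. It was then tested for ACAT inhibition in the liver microsomal assay alongside spiked standards and a 2.5 µM CI-976 reference.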

Rattus norvegicus [11] = assay: Change in total cholesterol in Chronic Cholesterol-Fed rat model at dose 30 mg/kg; type: functional; method in brief: as §2
Oryctolagus cuniculus [12] = assay: % change in total cholesterol(TC) versus progression control (PC) with out drug intervention in chronic cholesterol-fed rabbit model at a dose of 25 mg/kg; type: functional; method in brief: as §1
Rattus norvegicus [13] = assay: % change in total cholesterol in Chronic Cholesterol-Fed rat model at dose 30 mg/kg; type: functional; method in brief: as §2

Row | IC50 [1] | inhibition [2] | Compound | Change (Rattus norvegicus [3]) | other results
1 | 26 nM | 24% | CCCCCCCCCCCCn1nnc(C(C(=O)Nc2c(C(C)C)cccc2C(C)C)c2ccccn2)n1 (stereo unspecified) | <64% | 
2 | 13600 nM | 7% | CCCCCCCCCCCCn1nnc(C(C#N)C(=O)Nc2c(OC)cc(OC)cc2OC)n1 (stereo unspecified) | <27% | 
3 | 63 nM | 16% | CCCCCCCCCCCCn1nnc(C2(C(=O)Nc3c(OC)cc(OC)cc3OC)CCCC2)n1 | <56% | 
4 | > 5000 nM | 7% | CCCCCCCCCCCCn1nnc(C(C#N)C(=O)Nc2c(C(C)C)cccc2C(C)C)n1 (stereo unspecified) | <75% | 
5 | 28 nM | 8% | CCCCCCCCCCCCn1nnc(C(C(=O)Nc2c(OC)cc(OC)cc2OC)C2CCCCC2)n1 (stereo unspecified) | <61% | 
6 | 49 nM | 77% | CCCCCCCCCCCCn1nnc(C(Cc2ccccc2)C(=O)Nc2c(OC)cc(OC)cc2OC)n1 (stereo unspecified) | <73% | Change (Rattus norvegicus [5]): 27%; Change (Rattus norvegicus [6]): <50%; inhibition in vivo at 25 mg/kg (Oryctolagus cuniculus [10]): 0%; Change (Rattus norvegicus [13]): <48%
7 | 31 nM | 1% | CCCCCCCCCCCCn1nnc(C(C(=O)Nc2ccc(F)cc2F)c2ccccc2)n1 (stereo unspecified) | <70% | 
8 | 200 nM | 61% | CCCCCCCCCCCCn1nnc(C(C(=O)Nc2c(OC)cc(OC)cc2OC)c2ccc(OC)cc2)n1 (stereo unspecified) | <57% | 
9 | 480 nM | 46% | CCCCCCCCCCCCn1nnc(C(C(=O)Nc2ccccc2)c2ccccc2)n1 (stereo unspecified) | 38% | 
10 | 30 nM | 17% | CCCCCCCCCCCCn1nnc(CCC(=O)Nc2c(C(C)C)cccc2C(C)C)n1 | <47% | 
11 | 56 nM | 61% | CCCCCCCCCCCCc1nnn(CC(=O)Nc2c(OC)cc(OC)cc2OC)n1 | <69% | Change (Rattus norvegicus [5]): 3%; Change (Rattus norvegicus [6]): <46%; Decrease (Rattus norvegicus [9]): 69%; Change (Rattus norvegicus [13]): <44%
12 | 1540 nM | 49% | CCCCCCCCCCCCn1nnc(C(C(=O)Nc2ccc3c(C)cc(C)nc3n2)c2ccccc2)n1 (stereo unspecified) | 8% | 
13 | 13 nM | 66% | CCCCCCCCCCCCn1nnc(C(C(=O)Nc2c(C)nn(C)c2C)c2ccccc2)n1 (stereo unspecified) | <62% | Change (Rattus norvegicus [5]): 28%; Decrease (Rattus norvegicus [9]): 66%
14 | 221 nM | 10% | CCCCCCCCCCCCn1nnc(C(C(=O)Nc2c(OC)cc(OC)cc2OC)c2ccc(-c3ccccc3)cc2)n1 (stereo unspecified) | <43% | 
15 | 659 nM | 0% | CCCCCCCCCCCCn1nnc(C(C(=O)Nc2c(OC)cc(OC)cc2OC)c2ccc(N(C)C)cc2)n1 (stereo unspecified) | <62% | 

Continued, molecule first:

Row | Compound | IC50 [1] | inhibition [2] | Change (Rattus norvegicus [3]) | other results
16 | CCCCCCCCCCCCn1nnc(CC(=O)Nc2c(OC)cc(OC)cc2OC)n1 | 24 nM | 66% | <60% | 
17 | CCCCCCCCCCCCn1nnc(C(C(=O)Nc2ncccc2C)c2ccccc2)n1 (stereo unspecified) | 85 nM | 4% | <52% | 
18 | CCCCCCCCCCCCn1nnc(C(C(=O)Nc2c(C(C)C)cccc2C(C)C)c2nnn[nH]2)n1 (stereo unspecified) | > 5000 nM | 8% | <37% | 
19 | CCCCCCCCCCCCn1nnc(C(=O)Nc2c(C(C)C)cccc2C(C)C)n1 | 1060 nM | 33% | 23% | 
20 | CCCCCCCCCCCCn1nnc(C(C(=O)Nc2c(C(C)C)cccc2C(C)C)c2ccccc2)n1 (stereo unspecified) |  | 47% | <66% | Change (Oryctolagus cuniculus [4]): <61%; Change (Rattus norvegicus [5]): 27%; Change (Rattus norvegicus [6]): <40%; ED50 (Oryctolagus cuniculus [7]): 1.2 mg/kg; Change (Oryctolagus cuniculus [8]): <43%; Decrease (Rattus norvegicus [9]): 66%; inhibition in vivo at 25 mg/kg (Oryctolagus cuniculus [10]): 96%; Change (Rattus norvegicus [11]): <38%; Change (Oryctolagus cuniculus [12]): <73%
21 | CCCCCCCCCCCCn1nnc(C(C(=O)NC2CC2)c2ccccc2)n1 (stereo unspecified) | 244 nM | 10% | <62% | 
22 | CCCCCCCCCCCCn1nnc(C(C(=O)NC(C)(C)C)c2ccccc2)n1 (stereo unspecified) | 3350 nM | 1% | 1% | 
23 | CCCCCCCCCCCCn1nnc(C(F)C(=O)Nc2c(OC)cc(OC)cc2OC)n1 (stereo unspecified) | 1760 nM |  |  | 
24 | CCCCCCCCCCCCn1nnc(C(C(=O)Nc2c(OC)ncnc2OC)c2ccccc2)n1 (stereo unspecified) | 13 nM | 39% | <56% | Decrease (Rattus norvegicus [9]): 66%
25 | CCCCCCCCCCCCc1nnn(CC(=O)Nc2c(C(C)C)cccc2C(C)C)n1 | 6 nM | 95% | <68% | Change (Rattus norvegicus [5]): 165%; Change (Rattus norvegicus [6]): <81%; Decrease (Rattus norvegicus [9]): 68%; Change (Rattus norvegicus [13]): <72%
26 | CCCCCCCCCCCCn1nnc(C(C(=O)Nc2ccccn2)c2ccccc2)n1 (stereo unspecified) | 480 nM | 8% | 22% | 
27 | CCCCCCCCCCCCCCCCn1nnc(C(C(=O)Nc2c(OC)cc(OC)cc2OC)c2ccccc2)n1 (stereo unspecified) | 53 nM | 55% | <47% | Change (Rattus norvegicus [5]): 16%; Change (Rattus norvegicus [6]): -9%
28 | CCCCCCCCn1nnc(C(C(=O)Nc2c(OC)cc(OC)cc2OC)c2ccccc2)n1 (stereo unspecified) | 270 nM | 13% | <39% | 
29 | CCCCCCCCCCCCn1nnc(CCC(=O)Nc2c(OC)cc(OC)cc2OC)n1 | 480 nM | 9% |  | 
30 | CCCCCCCCCCCCn1nnc(C(C(=O)Nc2c(OC)cc(OC)cc2OC)c2ccccn2)n1 (stereo unspecified) | 59 nM | 23% | <60% | 
31 | CCCCCCCCCCCCn1nnc(C(C(=O)Nc2c(OC)cc(OC)cc2OC)c2ccc(F)cc2)n1 (stereo unspecified) | 36 nM | 46% | <68% | Change (Rattus norvegicus [5]): 12%; Change (Rattus norvegicus [6]): <53%
32 | CCCCCCCCCCCCn1nnc(CC(=O)Nc2c(C(C)C)cccc2C(C)C)n1 | 5 nM | 91% | <64% | Change (Rattus norvegicus [5]): 82%; Change (Rattus norvegicus [6]): <63%; Change (Rattus norvegicus [13]): <42%
33 | CCCCCCCCCCCCn1nnc(C(C)(C)C(=O)Nc2c(OC)cc(OC)cc2OC)n1 | 33 nM | 34% | <69% | 
